For experiment [1], the target named is yeast α-glucosidase (yeast AG) (Saccharomyces cerevisiae, UniProt P53051). The experiment can be described thus: biochemical.
Experiment [2] deals with T1, recombinant human protein tyrosine phosphatase 1B (PTP-1B) (Homo sapiens, UniProt P18031).
T1 sequence (P18031 1-435): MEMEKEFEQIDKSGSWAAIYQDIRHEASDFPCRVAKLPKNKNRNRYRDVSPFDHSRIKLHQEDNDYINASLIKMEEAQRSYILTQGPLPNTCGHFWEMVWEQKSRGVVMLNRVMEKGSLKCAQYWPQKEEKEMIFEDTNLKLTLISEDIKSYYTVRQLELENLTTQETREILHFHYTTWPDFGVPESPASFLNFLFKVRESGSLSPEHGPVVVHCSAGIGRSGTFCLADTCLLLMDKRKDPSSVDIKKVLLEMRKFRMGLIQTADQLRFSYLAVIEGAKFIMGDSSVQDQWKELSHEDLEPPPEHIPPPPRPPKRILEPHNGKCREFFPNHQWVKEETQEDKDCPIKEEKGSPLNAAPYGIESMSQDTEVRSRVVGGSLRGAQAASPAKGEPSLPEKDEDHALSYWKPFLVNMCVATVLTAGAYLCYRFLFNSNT
The experiment can be described thus: PTP-1B activity assay. The format is biochemical.

Experiment [3] addresses T2, PTP-1B (Homo sapiens, UniProt P18031).
T2 sequence (P18031 1-435): T1 sequence (P18031 1-435)
The experiment can be described thus: PTP-1B kinetic studies. The format is biochemical. Summed up:
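Recombinant human PTP-1B in 100 mM tris buffer, pH 6.8. Test compound at 0.03, 0.07 and 0.1 mM, dissolved in DMSO or buffer, preincubated 5 min with enzyme (solution at 1.56 mg/mL). Then p-NPP added at 0.6–3 mM for 20 min at room temperature, absorbance read at 415 nm. Lineweaver–Burk double-reciprocal plots made; Vmax, Km and Ki from nonlinear regression fit.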

Two compounds from publication PMC8427789 (ACS Omega, 2021) can be followed below.

Structures are written as SMILES.

Chain of yeast α-glucosidase (yeast AG) (P53051 2-589): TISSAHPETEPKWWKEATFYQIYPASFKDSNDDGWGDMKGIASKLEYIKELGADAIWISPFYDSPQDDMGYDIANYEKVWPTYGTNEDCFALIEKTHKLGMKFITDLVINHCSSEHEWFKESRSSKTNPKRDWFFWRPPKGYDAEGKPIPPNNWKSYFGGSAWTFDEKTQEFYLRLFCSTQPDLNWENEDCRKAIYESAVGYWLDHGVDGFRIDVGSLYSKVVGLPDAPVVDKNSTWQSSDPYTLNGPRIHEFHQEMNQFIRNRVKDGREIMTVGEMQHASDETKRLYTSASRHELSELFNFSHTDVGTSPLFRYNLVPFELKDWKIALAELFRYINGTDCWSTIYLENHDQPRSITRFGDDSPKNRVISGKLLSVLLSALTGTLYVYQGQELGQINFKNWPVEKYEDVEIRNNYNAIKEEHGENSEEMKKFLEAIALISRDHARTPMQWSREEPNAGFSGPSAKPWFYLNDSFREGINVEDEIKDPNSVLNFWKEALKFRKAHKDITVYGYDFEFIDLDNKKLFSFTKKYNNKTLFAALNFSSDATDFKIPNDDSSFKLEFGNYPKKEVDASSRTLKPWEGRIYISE

`C[C@H]1O[C@H](O[C@H]2[C@H](O)[C@@H](O)[C@@H](O[C@H]3[C@H](O)[C@@H](O)C(O)O[C@@H]3CO)O[C@@H]2CO)[C@H](O)[C@@H](O)[C@@H]1N[C@H]1C=C(CO)[C@@H](O)[C@H](O)[C@H]1O` (some centres unmarked) [acarbose]: in experiment [1], half-maximal inhibition (IC50) was put at 403 ± 10 µM.

Regarding `COC(=O)c1c(O)ccc2oc3cc(CO)cc(O)c3c(=O)c12` [Compound 3, sydowinin B], the IC50 in experiment [2] worked out at 81 ± 4 µM. Moreover, the Ki in experiment [3] was found to be 27.5 µM. The “type of inhibition of PTP-1B” value in experiment [3] (Lineweaver–Burk plot) is reported as “noncompetitive”. Moreover, the Vmax in experiment [3] (PTP-1B, p-NPP) stood at 1.308 mM/min.

Broadly, the IC50 is the concentration that gives 50% inhibition. The term Ki denotes a measure of affinity in units of concentration, obtained from inhibition or displacement. A lower Ki goes with tighter binding. A word on the Vmax: it is the top rate of the reaction or transport when substrate is in excess.
